Assay results from different studies.
Lines come from different studies, so protocols differ.
Target: Cytochrome P450 2D6 (CYP2D6, Homo sapiens, UniProt P10635)

The IC50 of CC1(CO)C(O[C@@H]2O[C@H](C(=O)O)[C@@H](O)[C@H](O)[C@H]2O)CC[C@@]2(C)C1CC[C@]1(C)C2CC=C2[C@H]3CC(C)(C)[C@H](O)[C@@H](O)[C@]3(CO)[C@H](O)C[C@]21C (some centres unmarked) is reported as over 90 µg/mL (enzyme activity, inhibitor, mass spectrometry; human, liver microsomes).
CCN(Cc1cnc2nc(N)nc(N)c2n1)c1ccc(C(=O)N2CCC(C(=O)OC)CC2)cc1 has an inhibition of -20% (enzyme activity, inhibitor, luciferase; 10 µM).
For CC(=O)c1cccc(OCc2cc(C(=O)N(C)[C@@H](C)c3ccccn3)no2)c1, the IC50 was over 30 µM (enzyme activity, inhibitor; human, liver microsomes).
With Cc1cccc(F)c1N1CCC(N2Cc3cn(CC(C)(F)F)nc3N(Cc3ccccc3C(F)(F)F)C2=O)CC1 the IC50 was over 10 µM (enzyme activity, inhibitor; human, liver microsomes).
C[C@H]1C[C@@H](N2C(=N)N[C@](C)(c3cccc(NC(=O)c4cccc(C#N)c4)c3Cl)CC2=O)CCO1 has an inhibition of 45% (enzyme activity, inhibitor; human, liver microsomes; 20 µM, 15 min).
The inhibition of C=C[C@H]1C[N@@]2CC[C@H]1C[C@@H]2[C@@H](O)c1ccnc2ccc(OC)cc12 is reported as 80.8% (enzyme activity, inhibitor; human, liver microsomes; 1 µM).
With Cc1ccc(C(=O)N2CCOC[C@H]2Cc2cccc(-n3nccn3)c2)c(-n2nccn2)c1 the inhibition was 33% (enzyme activity, inhibitor; human, liver microsomes; 100 µM).
With NC(=O)C1CCN(C(=O)Cc2ccc(N(CCCO)Cc3cnc4nc(N)nc(N)c4n3)cc2)CC1 the inhibition was -15.4% (enzyme activity, inhibitor, luciferase; 10 µM).
COCCc1ccc(OCC(O)CNC(C)C)cc1 (centres unmarked) gave an AUC(0-inf) of 770 ng·h/mL (human, plasma; oral, 100 mg, single dose, healthy volunteers).
For Nc1ccc(S(=O)(=O)Nc2ccnn2-c2ccccc2)cc1, the inhibition was -23% (enzyme activity, inhibitor; human, liver microsomes; 10 µM).
The inhibition of O=C(N[C@H](Cc1c[nH]c2ccccc12)C(=O)Nc1ccncc1)c1ccc(-c2cc(F)ccc2F)cc1F is reported as 47% (enzyme activity, inhibitor; human, liver microsomes; 1 µM).
CN(Cc1cnc2nc(N)nc(N)c2n1)c1ccc(C(=O)N2CCCCC2)cc1 gave an inhibition of -23.3% (enzyme activity, inhibitor, luciferase; 10 µM).
With CCc1cc(/C(C)=N/OCc2ccc(C3CCCCC3)c(C(F)(F)F)c2)ccc1CN1CC(C(=O)O)C1 the inhibition was 17.4% (enzyme activity, inhibitor; human, liver microsomes; 200 µM, 20 min).
The inhibition of NC(=O)C1CCCN1C(=O)Cc1ccc(N(CCCO)Cc2cnc3nc(N)nc(N)c3n2)cc1 (centres unmarked) is reported as -13.9% (enzyme activity, inhibitor, luciferase; 10 µM).
With Cc1nc2c([nH]1)c(=O)n(C)c(=O)n2Cc1ccco1 the inhibition was -35% (enzyme activity, inhibitor; human, liver microsomes; 40 µM).
The inhibition of Nc1nc(N)c2nc(CNc3cccc4ccccc34)cnc2n1 is reported as 102% (enzyme activity, inhibitor, luciferase; 10 µM).
C=CC(=O)Nc1cc(Nc2nccc(Nc3cc(Cl)c(F)cc3C(C)(C)O)n2)c(OC)cc1N1CC[C@@H](N(C)C)C1 gave an inhibition of under 20% (enzyme activity, inhibitor; human, liver microsomes; 10 µM).
